The structures appear in SMILES notation.

We go through eight compounds from ChEMBL document CHEMBL1125484, “Nonpeptide angiotensin II receptor antagonists: synthetic and computational chemistry of N-[[4-[2-(2H-tetrazol-5-yl)-1-cycloalken-1-yl]phenyl]methyl]imidazole derivatives and their in vitro activity” (J Med Chem, 1992).

Data set [1] is filed under the species Oryctolagus cuniculus. As to the kind of experiment: pA2 value was determined by the compound's ability to antagonize the AII-induced contraction of rabbit aorta rings. Format: functional. To be noted: read-out: pA2 (converted). Summed up: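 Thoracic aorta rings (3 mm) from New Zealand white rabbits were held in 37 °C physiological salt solution aerated with 95% O2/5% CO2, and isometric tension was recorded. A cumulative AII curve (10^-10 to 10^-7 M) was run, the tissue washed, and the compound added in DMSO for 30 min before the AII curve was repeated. Responses were expressed as % of control maximum, with EC50s from four-parameter logistic fits.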

The target of data set [2] is T1, Type-1 angiotensin II receptor B (Rattus norvegicus, UniProt P29089).
T1 sequence (P29089 whole entry): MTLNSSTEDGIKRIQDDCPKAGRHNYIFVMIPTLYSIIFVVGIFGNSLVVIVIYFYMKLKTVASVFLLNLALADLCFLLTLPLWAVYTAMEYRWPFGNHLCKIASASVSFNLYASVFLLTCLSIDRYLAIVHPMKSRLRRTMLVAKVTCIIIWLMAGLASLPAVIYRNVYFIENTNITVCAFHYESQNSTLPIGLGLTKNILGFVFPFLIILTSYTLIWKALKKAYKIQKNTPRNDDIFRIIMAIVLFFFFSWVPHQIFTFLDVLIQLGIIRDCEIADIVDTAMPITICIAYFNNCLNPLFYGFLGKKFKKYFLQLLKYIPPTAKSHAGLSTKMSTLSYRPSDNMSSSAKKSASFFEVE
The data set is described as follows: Concentration required to inhibit binding of radioligand [125I]AII to angiotensin II receptor, type 1 in rat adrenal glomerulosa tissue. The method, boiled down:
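Buffer was 50 mM Tris, 120 mM NaCl, 5 mM MgCl2, 1 mM DTT and 0.05% BSA, with 8–15 μg protein. Antagonists were tested at 10 nM–100 μM, and nonspecific binding was defined with 0.1 μM [Sar1,Ile8]AII. Bound ligand was filtered and gamma-counted in triplicate. IC50 was taken from the linear portion of the displacement curve.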

A short description of data set [3]: Partition coefficient (logP). Format: physicochemical. To be noted: octanol/water.

Turning to `CCCCc1nc(Cl)c(C(=O)O)n1Cc1ccc(C2=C(c3nn[nH]n3)CCCCC2)cc1`, the Kb in data set [1] was 12 nM. The IC50 in data set [2] came to 390 nM. This compound had a logP in data set [3] of 5.37.

`CCCCc1nc(Cl)c(CO)n1Cc1ccc(-c2ccccc2-c2nnn[nH]2)cc1` [LOSARTAN]: the Kb in data set [1] is 3.8 nM. In data set [3], this compound registered a logP of 4.45.

For `CCCCc1nc(Cl)c(CO)n1Cc1ccc(C2=C(c3nn[nH]n3)CCCCC2)cc1`, the Kb in data set [1] is 468 nM. The compound further registered an IC50 in data set [2] of 2800 nM. In data set [3], this compound registered a logP of 4.9.

Turning to `CCCCc1nc(Cl)c(C(=O)O)n1Cc1ccc(C2=C(c3nnn[nH]3)CCC2)cc1`, the Kb in data set [1] is 14.5 nM. Also, the IC50 in data set [2] stood at 310 nM. In data set [3], this compound showed a logP of 4.25.

Take `CCCCc1nc(Cl)c(CO)n1Cc1ccc(C2=C(c3nnn[nH]3)CCCC2)cc1`: the Kb in data set [1] was 129 nM. This compound yielded a logP in data set [3] of 4.34.

Turning to `CCCCc1nc(Cl)c(C(=O)O)n1Cc1ccc(-c2ccccc2-c2nn[nH]n2)cc1` [CARBOXYLIC ACID METABOLITE], the Kb in data set [1] is 0.234 nM. The logP in data set [3] was 4.92.

With `CCCCc1nc(Cl)c(C(=O)O)n1Cc1ccc(C2=C(c3nn[nH]n3)CCCC2)cc1`, the Kb in data set [1] is 4.07 nM. The compound further registered an IC50 in data set [2] of 400 nM. In addition, the logP in data set [3] came to 4.81.

As to `CCCCc1nc(Cl)c(CO)n1Cc1ccc(C2=C(c3nnn[nH]3)CCC2)cc1`, the Kb in data set [1] was 355 nM. The same compound came in with an IC50 in data set [2] of 3500 nM. This compound also displayed a logP in data set [3] of 3.78.
